Measured values taken from ChEMBL document CHEMBL1149822, “Synthesis, antimicrobial and anti-inflammatory activities of some 1,2,4-triazolo[3,4-b][1,3,4]thiadiazoles and 1,2,4-triazolo[3,4-b][1,3,4]thiadiazines bearing trichlorophenyl moiety” (2008).
Values after ≈ are worked out from the molar mass of the structure shown.

Experiments:
Type in all cases: functional
Pseudomonas aeruginosa [1] = test: microbe, parasite or virus in culture; details: ATCC27853, read-out: IZ
Pseudomonas aeruginosa [2] = test: Antibacterial activity against Pseudomonas aeruginosa ATTC 27853 after 16 to 18 hrs by serial plate dilution method; details: ATCC27853
Method in brief: (§1)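 Serial dilutions were made in Mueller-Hinton broth in tubes, adjusted to […] with phosphate buffer, and inoculated with a standardized bacterial suspension. Tubes were incubated at 37 °C for 16–18 h. MIC was taken as the lowest concentration with no visible growth.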

Talaromyces marneffei [3] = test: Antifungal activity against Penicillium marneffei at […] ug/ml after 3 to 4 days; details: read-out: IZ
Talaromyces marneffei [4] = test: Antifungal activity against Penicillium marneffei by serial plate dilution method
Method in brief: (§2)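 Agar of peptone 1 g, D-glucose 4 g and agar 2 g per 100 mL water, pH 5.7, was lawned with a fungal spore suspension in normal saline. The excess was decanted and plates were dried at 37 °C for 1 h. Wells were punched and compounds in DMSO were added, with a DMSO control. Plates were run in triplicate at 37 °C for 3–4 days, and the inhibition zone diameter was measured.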

Staphylococcus aureus [5] = test: Antibacterial activity against Staphylococcus aureus ATTC 25923 after 16 to 18 hrs by serial plate dilution method
Method in brief: as §1

[6] = test system: Trichophyton mentagrophytes; test: Antifungal activity against Trichophyton mentagrophytes at […] ug/ml after 3 to 4 days; details: read-out: IZ
Aspergillus flavus [7] = test: Antifungal activity against Aspergillus flavus NCIM 524 by serial plate dilution method
Method in brief: as §2

Aspergillus fumigatus [8] = test: Antifungal activity against Aspergillus fumigatus NCIM 902 by serial plate dilution method
Klebsiella pneumoniae [9] = test: microbe, parasite or virus in culture; details: read-out: IZ
Klebsiella pneumoniae [10] = test: Antibacterial activity against Klebsiella pneumoniae after 16 to 18 hrs by serial plate dilution method
Method in brief: as §1

Aspergillus flavus [11] = test: Antifungal activity against Aspergillus flavus NCIM 524 at […] ug/ml after 3 to 4 days; details: read-out: IZ
Rattus norvegicus = test: Antiinflammatory activity against carrageenan-induced paw oedema in albino rat at 50 mg/kg, po relative to control
Method in brief: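 Albino rats of 180–250 g were fasted 18 h and placed in groups of six. Samples were suspended in 2% w/v acacia mucilage, and the vehicle group served as control. 30 min after dosing, carrageenan (1 mg mL⁻¹, 0.1 mL) was injected subcutaneously into the right hind paw. Paw volume was measured immediately and at 3 h, and % oedema inhibition was calculated versus vehicle controls.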

Escherichia coli [12] = test: microbe, parasite or virus in culture; details: ATCC25922, read-out: IZ
Staphylococcus aureus [13] = test: Antibacterial activity against Staphylococcus aureus ATTC 25923 at […] ug/ml after 3 to 4 days; details: read-out: IZ
Aspergillus fumigatus [14] = test: Antifungal activity against Aspergillus fumigatus NCIM 902 at […] ug/ml after 3 to 4 days; details: read-out: IZ
Escherichia coli [15] = test: Antibacterial activity against Escherichia coli ATTC 25922 after 16 to 18 hrs by serial plate dilution method; details: ATCC25922
Method in brief: as §1

[16] = test system: Trichophyton mentagrophytes; test: Antifungal activity against Trichophyton mentagrophytes by serial plate dilution method
[17] = test system: Trichophyton mentagrophytes; test: Antifungal activity against Trichophyton mentagrophytes at 12 ug/ml after 3 to 4 days; details: read-out: IZ
Method in brief: as §2

Aspergillus flavus [18] = test: Antifungal activity against Aspergillus flavus NCIM 524 at 12 ug/ml after 3 to 4 days; details: read-out: IZ
Method in brief: as §2

Staphylococcus aureus [19] = test: Antibacterial activity against Staphylococcus aureus ATTC 25923 at 12 ug/ml after 3 to 4 days; details: read-out: IZ
Method in brief: (§3)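 Agar well diffusion. Plates were seeded with a bacterial suspension, the excess was decanted and plates were dried at 37 °C for 1 h. Wells were punched and compounds in DMSO were added, with DMSO wells as control. Plates were run in triplicate at 37 °C for 3–4 days and zones of inhibition were scored.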

Escherichia coli [20] = test: Antibacterial activity against Escherichia coli ATTC 25922 at 12 ug/ml after 3 to 4 days; details: ATCC25922, read-out: IZ
Method in brief: as §3

Klebsiella pneumoniae [21] = test: Antibacterial activity against Klebsiella pneumoniae at 12 ug/ml after 3 to 4 days; details: read-out: IZ
Method in brief: as §3

Aspergillus fumigatus [22] = test: Antifungal activity against Aspergillus fumigatus NCIM 902 at 12 ug/ml after 3 to 4 days; details: read-out: IZ
Method in brief: as §2

Talaromyces marneffei [23] = test: Antifungal activity against Penicillium marneffei at 12 ug/ml after 3 to 4 days; details: read-out: IZ
Method in brief: as §2

Pseudomonas aeruginosa [24] = test: Antibacterial activity against Pseudomonas aeruginosa ATTC 27853 at 12 ug/ml after 3 to 4 days; details: ATCC27853, read-out: IZ
Method in brief: as §3

SMILES | zone of inhibition at 6.25 µg/mL (Pseudomonas aeruginosa [1]) [mm] | MIC (Pseudomonas aeruginosa [2]) [µg/mL] | zone of inhibition at 6.25 µg/mL (Talaromyces marneffei [3]) [mm] | MIC (Talaromyces marneffei [4]) [µg/mL] | MIC (Staphylococcus aureus [5]) [µg/mL] | zone of inhibition at 6.25 µg/mL [6] [mm] | MIC (Aspergillus flavus [7]) [µg/mL] | MIC (Aspergillus fumigatus [8]) [µg/mL] | zone of inhibition at 6.25 µg/mL (Klebsiella pneumoniae [9]) [mm] | MIC (Klebsiella pneumoniae [10]) [µg/mL] | zone of inhibition at 6.25 µg/mL (Aspergillus flavus [11]) [mm] | inhibition in vivo at 50 mg/kg (Rattus norvegicus) [%] | zone of inhibition at 6.25 µg/mL (Escherichia coli [12]) [mm] | zone of inhibition at 6.25 µg/mL (Staphylococcus aureus [13]) [mm] | zone of inhibition at 6.25 µg/mL (Aspergillus fumigatus [14]) [mm] | MIC (Escherichia coli [15]) [µg/mL] | MIC [16] [µg/mL] | further results
Clc1cc(Cl)c(Cl)c(-c2nnc3sc(-c4ccncc4)nn23)c1 | 16 | 6.25 (≈ 16.3 µM) | 16 | 6.25 (≈ 16.3 µM) | 6.25 (≈ 16.3 µM) | 16 | 6.25 (≈ 16.3 µM) | 6.25 (≈ 16.3 µM) | 16 | 6.25 (≈ 16.3 µM) | 16 | 11.3 | 16 | 16 | 16 | 6.25 (≈ 16.3 µM) | 6.25 (≈ 16.3 µM) | 
Clc1cc(Cl)c(Cl)c(-c2nnc3sc(COc4ccccc4)nn23)c1 | 16 | 6.25 (≈ 15.2 µM) | 16 | 6.25 (≈ 15.2 µM) | 6.25 (≈ 15.2 µM) |  | 12 (≈ 29.1 µM) | 6.25 (≈ 15.2 µM) | 16 | 6.25 (≈ 15.2 µM) |  |  | 16 | 16 | 16 | 6.25 (≈ 15.2 µM) | 12 (≈ 29.1 µM) | zone of inhibition at 12 µg/mL [17]: 11 mm; zone of inhibition at 12 µg/mL (Aspergillus flavus [18]): 11 mm
Clc1ccc(C2=Nn3c(nnc3-c3cc(Cl)cc(Cl)c3Cl)SC2)cc1 | 16 | 6.25 (≈ 14.5 µM) | 16 | 6.25 (≈ 14.5 µM) | 6.25 (≈ 14.5 µM) | 16 | 6.25 (≈ 14.5 µM) | 6.25 (≈ 14.5 µM) | 16 | 6.25 (≈ 14.5 µM) | 16 | 30.6 | 16 | 16 | 16 | 6.25 (≈ 14.5 µM) | 6.25 (≈ 14.5 µM) | 
Cc1ccc(-c2nn3c(-c4cc(Cl)cc(Cl)c4Cl)nnc3s2)cc1 | 16 | 6.25 (≈ 15.8 µM) | 16 | 6.25 (≈ 15.8 µM) | 12 (≈ 30.3 µM) |  | 12 (≈ 30.3 µM) | 6.25 (≈ 15.8 µM) | 16 | 6.25 (≈ 15.8 µM) |  | 22.6 |  |  | 16 | 12 (≈ 30.3 µM) | 12 (≈ 30.3 µM) | zone of inhibition at 12 µg/mL (Staphylococcus aureus [19]): 11 mm; zone of inhibition at 12 µg/mL [17]: 11 mm; zone of inhibition at 12 µg/mL (Aspergillus flavus [18]): 11 mm; zone of inhibition at 12 µg/mL (Escherichia coli [20]): 11 mm
CSc1ccc(C2=Nn3c(nnc3-c3cc(Cl)cc(Cl)c3Cl)SC2)cc1 | 16 | 6.25 (≈ 14.1 µM) | 16 | 6.25 (≈ 14.1 µM) | 6.25 (≈ 14.1 µM) | 16 | 6.25 (≈ 14.1 µM) | 6.25 (≈ 14.1 µM) | 16 | 6.25 (≈ 14.1 µM) | 16 | 9.67 | 16 | 16 | 16 | 6.25 (≈ 14.1 µM) | 6.25 (≈ 14.1 µM) | 
Clc1cc(Cl)cc(-c2nn3c(-c4cc(Cl)cc(Cl)c4Cl)nnc3s2)c1 | 16 | 6.25 (≈ 13.9 µM) | 16 | 6.25 (≈ 13.9 µM) | 6.25 (≈ 13.9 µM) | 16 | 6.25 (≈ 13.9 µM) | 6.25 (≈ 13.9 µM) | 16 | 6.25 (≈ 13.9 µM) | 16 |  | 16 | 16 | 16 | 6.25 (≈ 13.9 µM) | 6.25 (≈ 13.9 µM) | 
Clc1cc(Cl)c(Cl)c(-c2nnc3sc(-c4ccccc4)nn23)c1 | 16 | 6.25 (≈ 16.4 µM) |  | 12 (≈ 31.4 µM) | 6.25 (≈ 16.4 µM) | 16 | 6.25 (≈ 16.4 µM) | 12 (≈ 31.4 µM) |  | 12 (≈ 31.4 µM) | 16 | 16.1 | 16 | 16 |  | 6.25 (≈ 16.4 µM) | 6.25 (≈ 16.4 µM) | zone of inhibition at 12 µg/mL (Klebsiella pneumoniae [21]): 11 mm; zone of inhibition at 12 µg/mL (Aspergillus fumigatus [22]): 11 mm; zone of inhibition at 12 µg/mL (Talaromyces marneffei [23]): 11 mm
Clc1cc(Cl)c(Cl)c(-c2nnc3n2N=C(c2ccccc2)CS3)c1 | 16 | 6.25 (≈ 15.8 µM) |  | 12 (≈ 30.3 µM) | 12 (≈ 30.3 µM) |  | 12 (≈ 30.3 µM) | 6.25 (≈ 15.8 µM) | 16 | 6.25 (≈ 15.8 µM) |  |  |  |  | 16 | 12 (≈ 30.3 µM) | 12 (≈ 30.3 µM) | zone of inhibition at 12 µg/mL (Staphylococcus aureus [19]): 11 mm; zone of inhibition at 12 µg/mL [17]: 11 mm; zone of inhibition at 12 µg/mL (Aspergillus flavus [18]): 11 mm; zone of inhibition at 12 µg/mL (Talaromyces marneffei [23]): 11 mm; zone of inhibition at 12 µg/mL (Escherichia coli [20]): 11 mm
Clc1cc(Cl)c(Cl)c(-c2nnc3sc(-c4cccc5ncccc45)nn23)c1 |  | 12 (≈ 27.7 µM) | 16 | 6.25 (≈ 14.4 µM) | 6.25 (≈ 14.4 µM) | 16 | 6.25 (≈ 14.4 µM) | 6.25 (≈ 14.4 µM) | 16 | 6.25 (≈ 14.4 µM) | 16 | 9.67 | 16 | 16 | 16 | 6.25 (≈ 14.4 µM) | 6.25 (≈ 14.4 µM) | zone of inhibition at 12 µg/mL (Pseudomonas aeruginosa [24]): 11 mm
Cc1ccc(C2=Nn3c(nnc3-c3cc(Cl)cc(Cl)c3Cl)SC2)cc1 |  | 12 (≈ 29.3 µM) | 16 | 6.25 (≈ 15.3 µM) | 6.25 (≈ 15.3 µM) | 16 | 6.25 (≈ 15.3 µM) | 6.25 (≈ 15.3 µM) |  | 12 (≈ 29.3 µM) | 16 | 19.4 | 16 | 16 | 16 | 6.25 (≈ 15.3 µM) | 6.25 (≈ 15.3 µM) | zone of inhibition at 12 µg/mL (Klebsiella pneumoniae [21]): 11 mm; zone of inhibition at 12 µg/mL (Pseudomonas aeruginosa [24]): 11 mm
Clc1cc(Cl)c(Cl)c(-c2nnc3sc(-c4ccncc4Br)nn23)c1 | 16 | 6.25 (≈ 13.5 µM) | 16 | 6.25 (≈ 13.5 µM) | 6.25 (≈ 13.5 µM) | 16 | 6.25 (≈ 13.5 µM) | 6.25 (≈ 13.5 µM) | 16 | 6.25 (≈ 13.5 µM) | 16 | 19.4 | 16 | 16 | 16 | 6.25 (≈ 13.5 µM) | 6.25 (≈ 13.5 µM) | 
COc1ccc(C2=Nn3c(nnc3-c3cc(Cl)cc(Cl)c3Cl)SC2)cc1 | 16 | 6.25 (≈ 14.7 µM) | 16 | 6.25 (≈ 14.7 µM) | 6.25 (≈ 14.7 µM) | 16 | 6.25 (≈ 14.7 µM) | 6.25 (≈ 14.7 µM) | 16 | 6.25 (≈ 14.7 µM) | 16 | 19.4 | 16 | 16 | 16 | 6.25 (≈ 14.7 µM) | 6.25 (≈ 14.7 µM) | 
NC(=O)c1cc(C2=Nn3c(nnc3-c3cc(Cl)cc(Cl)c3Cl)SC2)ccc1O | 16 | 6.25 (≈ 13.7 µM) | 16 | 6.25 (≈ 13.7 µM) | 6.25 (≈ 13.7 µM) | 16 | 6.25 (≈ 13.7 µM) | 6.25 (≈ 13.7 µM) | 16 | 6.25 (≈ 13.7 µM) | 16 |  | 16 | 16 | 16 | 6.25 (≈ 13.7 µM) | 6.25 (≈ 13.7 µM) | 
